# Calls of active or inactive are those of the source. The calls are words filed in the database; no cut-off is given here.
# Experiments:
# [1] = Plasma clearance in rat at 1mg/kg, iv; type: ADME, organism-based
# [2] = target: Muscarinic acetylcholine receptor M3 (Homo sapiens) (UniProt P20309); assay: Activity at human M3 receptor expressed in CHO cells coexpressing Gqi5 assessed as effect on acetylcholine induced calcium mobilization up to 30 uM incubated for 144 secs prior to acetylcholine addition by Fluo-4-AM staining; type: functional, cell-based
# Muscarinic acetylcholine receptor M3 (Homo sapiens), sequence (P20309 whole entry, looked up): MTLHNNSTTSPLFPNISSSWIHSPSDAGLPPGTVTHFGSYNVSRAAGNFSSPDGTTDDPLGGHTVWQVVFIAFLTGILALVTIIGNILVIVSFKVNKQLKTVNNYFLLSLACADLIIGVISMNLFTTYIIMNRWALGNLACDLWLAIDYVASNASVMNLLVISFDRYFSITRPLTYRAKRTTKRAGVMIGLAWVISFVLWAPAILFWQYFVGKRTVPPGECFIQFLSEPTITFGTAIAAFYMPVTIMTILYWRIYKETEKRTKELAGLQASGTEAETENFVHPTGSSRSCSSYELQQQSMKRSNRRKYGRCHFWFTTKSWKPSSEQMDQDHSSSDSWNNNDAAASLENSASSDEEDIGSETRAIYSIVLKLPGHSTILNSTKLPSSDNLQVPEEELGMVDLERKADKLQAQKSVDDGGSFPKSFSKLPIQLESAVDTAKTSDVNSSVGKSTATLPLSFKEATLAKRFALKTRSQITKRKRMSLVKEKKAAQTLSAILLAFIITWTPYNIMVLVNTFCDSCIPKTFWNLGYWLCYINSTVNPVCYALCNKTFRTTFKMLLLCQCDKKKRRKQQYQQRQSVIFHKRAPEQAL
# [3] = Mean residence time in rat at 1 mg/kg, iv; type: ADME, organism-based; set-up: dose 1 mg/kg, route intravenous; details: in vivo
# [4] = system: Plasma; assay: Fraction unbound in human plasma; type: ADME, cell-free
# Method in brief: (§1)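 Plasma protein binding was measured by equilibrium dialysis in human and rat plasma and reported as % unbound.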
# [5] = target: T1, Muscarinic acetylcholine receptor M4 (Homo sapiens, UniProt P08173); assay: Positive allosteric modulation of human M4 receptor expressed in CHO-K1 cells coexpressing Gqi5 assessed as potentiation of acetylcholine-mediated calcium mobilization incubated for 144 secs prior to acetylcholine addition by Fluo-4-AM staining; type: functional, cell-based
# T1 sequence (P08173 whole entry): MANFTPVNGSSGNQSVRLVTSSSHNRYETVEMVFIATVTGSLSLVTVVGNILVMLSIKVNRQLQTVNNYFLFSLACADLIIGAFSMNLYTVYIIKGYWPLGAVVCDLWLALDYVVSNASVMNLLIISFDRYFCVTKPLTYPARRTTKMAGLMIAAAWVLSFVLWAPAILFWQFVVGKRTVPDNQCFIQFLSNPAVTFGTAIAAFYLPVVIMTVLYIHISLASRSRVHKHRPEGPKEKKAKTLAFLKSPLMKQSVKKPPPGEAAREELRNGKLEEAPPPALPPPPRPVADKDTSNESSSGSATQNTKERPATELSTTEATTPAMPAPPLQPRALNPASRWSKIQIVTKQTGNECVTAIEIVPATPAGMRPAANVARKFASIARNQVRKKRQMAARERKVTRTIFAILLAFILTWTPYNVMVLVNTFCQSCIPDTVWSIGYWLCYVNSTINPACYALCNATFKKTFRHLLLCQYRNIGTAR
# Method in brief: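 hM4 stably cotransfected with chimeric Gqi5 in CHO-K1 cells. Cells plated overnight at 37 °C, loaded with Fluo-4 AM for 45 min at 37 °C in HBSS/20 mM HEPES/2.5 mM probenecid. Compound pretreated 144 s (0.3% DMSO final), then EC20 ACh, then EC80 ACh 86 s later; kinetic fluorescence at 37 °C.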
# [6] = target: T2, Muscarinic acetylcholine receptor M2 (Homo sapiens) (UniProt P08172); assay: Activity at human M2 receptor expressed in CHO cells coexpressing Gqi5 assessed as effect on acetylcholine induced calcium mobilization up to 30 uM incubated for 144 secs prior to acetylcholine addition by Fluo-4-AM staining; type: functional, cell-based
# T2 sequence (whole entry): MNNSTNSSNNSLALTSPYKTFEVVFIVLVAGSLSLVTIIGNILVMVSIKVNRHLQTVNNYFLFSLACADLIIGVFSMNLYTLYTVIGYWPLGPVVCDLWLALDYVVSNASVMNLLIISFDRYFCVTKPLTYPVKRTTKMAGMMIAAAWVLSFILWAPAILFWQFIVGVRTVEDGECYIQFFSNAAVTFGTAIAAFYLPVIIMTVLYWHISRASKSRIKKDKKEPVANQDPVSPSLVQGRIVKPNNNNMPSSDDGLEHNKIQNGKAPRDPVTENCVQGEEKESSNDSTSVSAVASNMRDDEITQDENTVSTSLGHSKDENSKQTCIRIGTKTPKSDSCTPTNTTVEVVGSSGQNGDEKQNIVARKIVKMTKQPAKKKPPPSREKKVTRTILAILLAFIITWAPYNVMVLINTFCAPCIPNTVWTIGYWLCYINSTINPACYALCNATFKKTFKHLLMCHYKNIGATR
# Method in brief: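 Off-target mode: CHO-K1 lines stably expressing hM1, hM3 or hM5 (wild-type) or hM2 cotransfected with Gqi5, plated 15,000 cells/well, grown overnight at 37 °C. Fluo-4 AM loading 45 min at 37 °C in HBSS/20 mM HEPES/2.5 mM probenecid. Compound (up to 30 µM, 0.3% DMSO final) added 144 s before ACh. Calcium read kinetically at 37 °C.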
# [7] = Drug uptake in rat hepatic portal vein at 10 mg/kg, po administered as single dose measured at 1 hr; type: ADME, organism-based; set-up: dose 10 mg/kg, route oral; details: read-out: Drug uptake
# Method in brief: (§2)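 Rats got a single 10 mg/kg oral dose. At a single 1 h time point, brain (ng/g tissue), plasma and hepatic portal vein concentrations were measured, giving brain:plasma and portal vein:plasma ratios. The portal vein:plasma ratio was taken as an indicator of the extent of oxidative metabolism.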
# [8] = AUC in rat at 1 mg/kg, iv; type: ADME, organism-based; set-up: dose 1 mg/kg, route intravenous; details: plasma
# [9] = Half life in rat at 1 mg/kg, iv; type: ADME, organism-based; set-up: dose 1 mg/kg, route intravenous; details: in vivo
# [10] = target: T3, Muscarinic acetylcholine receptor M4 (Homo sapiens) (UniProt P08173); assay: Positive allosteric modulation of human M4 receptor expressed in CHO-K1 cells coexpressing Gqi5 assessed as potentiation of acetylcholine-mediated calcium mobilization incubated for 144 secs prior to acetylcholine addition by Fluo-4-AM staining relative to acetylcholine; type: functional, cell-based
# T3 sequence (whole entry): T1 sequence (P08173 whole entry)
# Method in brief: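 hM4-Gqi5 CHO-K1 cells, plated overnight, loaded with Fluo-4 AM (45 min, 37 °C). Compound (0.3% DMSO final) preincubated 144 s, then ACh EC20 added, and EC80 added 86 s later; 1 mM ACh wells for normalization. Calcium read at 37 °C, normalized to baseline and then to maximal ACh response. EC50 from four-parameter logistic fit; three independent determinations in triplicate.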
# [11] = Intrinsic clearance in rat liver microsomes; type: ADME, Microsome; details: read-out: CLH
# Method in brief: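 Intrinsic clearance was measured in human and rat hepatic microsomes to assess oxidative metabolism, with predicted hepatic clearance given in mL/min/kg.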
# [12] = Volume of distribution at steady state in rat at 1 mg/kg, iv; type: ADME, organism-based; set-up: dose 1 mg/kg, route intravenous; details: in vivo, read-out: Vdss
# [13] = system: Plasma; assay: Fraction unbound in rat plasma; type: ADME, cell-free; method in brief: as §1
# [14] = system: Brain; assay: Fraction unbound in rat brain homogenate; type: ADME, tissue-based
# Method in brief: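 Binding was measured in rat brain homogenate and reported as % unbound fraction.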
# [15] = Drug uptake in rat brain assessed per gram of tissue at 10 mg/kg, po administered as single dose measured at 1 hr; type: ADME, organism-based; set-up: dose 10 mg/kg, route oral; details: read-out: Drug uptake; method in brief: as §2
# [16] = Plasma concentration in rat at 10 mg/kg, po administered as single dose measured at 1 hr; type: ADME, organism-based; set-up: dose 10 mg/kg, route oral
# Method in brief: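 Rats received a single 10 mg/kg oral dose. At 1 h, drug was measured in brain (ng/g), plasma and hepatic portal vein, and brain:plasma and HPV:plasma ratios were calculated.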
# [17] = target: T4, Muscarinic acetylcholine receptor M1 (Homo sapiens) (UniProt P11229); assay: Activity at human M1 receptor expressed in CHO-K1 cells coexpressing Gqi5 assessed as effect on acetylcholine induced calcium mobilization up to 30 uM incubated for 144 secs prior to acetylcholine addition by Fluo-4-AM staining; type: functional, cell-based
# T4 sequence (whole entry): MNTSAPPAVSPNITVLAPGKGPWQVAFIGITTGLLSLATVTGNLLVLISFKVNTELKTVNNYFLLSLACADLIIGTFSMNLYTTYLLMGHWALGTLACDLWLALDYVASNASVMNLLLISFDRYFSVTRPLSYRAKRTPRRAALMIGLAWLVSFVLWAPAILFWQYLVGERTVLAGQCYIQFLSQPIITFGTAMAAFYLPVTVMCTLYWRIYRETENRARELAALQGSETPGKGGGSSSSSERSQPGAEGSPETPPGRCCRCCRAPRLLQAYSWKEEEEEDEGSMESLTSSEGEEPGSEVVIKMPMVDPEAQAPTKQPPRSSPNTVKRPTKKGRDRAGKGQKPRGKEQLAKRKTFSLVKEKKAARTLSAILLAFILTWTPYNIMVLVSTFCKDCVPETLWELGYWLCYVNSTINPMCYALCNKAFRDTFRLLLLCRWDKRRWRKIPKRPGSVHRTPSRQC
# [18] = target: T5, Muscarinic acetylcholine receptor M5 (Homo sapiens) (UniProt P08912); assay: Activity at human M5 receptor expressed in CHO cells coexpressing Gqi5 assessed as effect on acetylcholine induced calcium mobilization up to 30 uM incubated for 144 secs prior to acetylcholine addition by Fluo-4-AM staining; type: functional, cell-based
# T5 sequence (whole entry): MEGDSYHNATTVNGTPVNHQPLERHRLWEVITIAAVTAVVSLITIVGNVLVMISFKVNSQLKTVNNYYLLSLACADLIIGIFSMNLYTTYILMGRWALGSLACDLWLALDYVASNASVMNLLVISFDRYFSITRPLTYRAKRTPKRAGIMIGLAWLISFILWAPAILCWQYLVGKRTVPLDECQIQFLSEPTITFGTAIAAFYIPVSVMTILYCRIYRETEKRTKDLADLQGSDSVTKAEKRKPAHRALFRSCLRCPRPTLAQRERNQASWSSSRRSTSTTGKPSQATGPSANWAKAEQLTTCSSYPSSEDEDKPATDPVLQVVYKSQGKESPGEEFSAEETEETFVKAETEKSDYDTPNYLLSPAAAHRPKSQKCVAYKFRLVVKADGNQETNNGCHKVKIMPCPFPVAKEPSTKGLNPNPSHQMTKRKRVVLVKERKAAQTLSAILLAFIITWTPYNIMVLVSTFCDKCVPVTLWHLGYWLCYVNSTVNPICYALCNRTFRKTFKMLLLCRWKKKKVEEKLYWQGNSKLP
structure (smiles),measurement,setting,value
COc1ccc(C)c2sc(NC(=O)c3ccncc3)nc12,clearance,[1],11.5 mL/min/kg
same,Activity,[2],inactive
same,MRT,[3],1.42 h
same,Fu,[4],1%
same,EC50,[5],1.29 µM
same,Activity,[6],inactive
same,concentration at 1 h,[7],3070 ng/mL
same,AUC,[8],1440 ng·h/mL
same,half-life,[9],0.95 h
same,%max,[10],65.2%
same,CLint scaled,[11],48.5 mL/min/kg
same,Vd,[12],0.97 L/kg
same,Fu,[13],3.2%
same,Fu,[14],0.9%
same,concentration at 1 h,[15],3090 ng/g
same,concentration at 1 h,[16],3740 ng/mL
same,Activity,[17],inactive
same,Activity,[18],inactive

# — ChEMBL document CHEMBL2057082, “Discovery of N-(4-methoxy-7-methylbenzo[d]thiazol-2-yl)isonicatinamide, ML293, as a novel, selective and brain penetrant positive allosteric modulator of the muscarinic 4 (M4) receptor” (Bioorg Med Chem Lett, 2012)
